Measured values reported in ChEMBL document CHEMBL1795269, “Novel (E)-5-styryl-2,2'-bithiophene derivatives as ligands for β-amyloid plaques” (Eur J Med Chem, 2011).
The source made the active and inactive calls. No cut-off for these calls is given here.

Experiments:
[1] = Displacement of [125I]-TZDM from amyloid beta 1 to 42 after 2 hrs by gamma counting
Summary of the method: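 Aβ1-42 aggregated at 0.25 mg/mL in pH 7.4 buffer (10 mM sodium phosphate, 1 mM EDTA), 37 °C for 42 h with shaking. Fibrils (28 nM final) mixed with [125I]TZDM and inhibitor (10^-5 to 10^-10 M in EtOH) in PBS (0.2 M, pH 7.4). Incubated 2 h at 37 °C; nonspecific binding taken with 100 nM TZDM. Bound and free separated by vacuum filtration through glass fibre filters, washed with cold PBS containing 10% ethanol, then counted; Ki reported.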

Mus musculus [2] = species on record: Mus musculus; experiment: Binding affinity to amyloid beta in APP/PS1 transgenic C57 mouse brain cortex at 5 uCi/100 uL after 30 mins by autoradiography; assay type: tissue-based; details: tested as the 125I-labelled form
Summary of the method: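 Deparaffinized transgenic mouse brain sections incubated 30 min at room temperature with [125I]-labelled tracer (5 μCi/100 μL). Washed with saturated Li2CO3 in 40% EtOH for 3 min, then 40% EtOH for 3 min, then rinsed 30 s in water. Plaques checked afterwards by thioflavin-S (1 μM) fluorescence staining of the same sections.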

Mus musculus [3] = species on record: Mus musculus; experiment: Binding affinity to amyloid beta in APP/PS1 transgenic C57 mouse brain at 1 uM after 10 mins by fluorescence assay; assay type: tissue-based
Summary of the method: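 Paraffin-embedded brain sections (10 μm) from APP/PS1 C57 transgenic mouse, deparaffinized through xylene and graded ethanol, then PBS (0.2 M, pH 7.4) 30 min. Sections incubated 10 min with compound (1 μM in 20% ethanol), washed with 50% ethanol and PBS. Confocal fluorescence read at excitation 405 nm, 505 nm long-pass. Plaques confirmed with thioflavin-S (1 μM) on adjacent sections.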

| Ki [1] [nM] | inhibition [1] | Activity (Mus musculus [2]) | Activity (Mus musculus [3]) | Compound |
| --- | --- | --- | --- | --- |
| 1.48 | Dose-dependent effect | – | – | COc1ccc(/C=C/c2ccc(-c3cccs3)s2)cc1 |
| 1.32 | Dose-dependent effect | – | – | Brc1ccc(-c2ccc(/C=C/c3ccccc3)s2)s1 |
| 1.15 | Dose-dependent effect | – | – | Cc1ccc(/C=C/c2ccc(-c3cccs3)s2)cc1 |
| 0.22 | Dose-dependent effect | – | – | Brc1ccc(/C=C/c2ccc(-c3ccc(Br)s3)s2)cc1 |
| 0.74 | Dose-dependent effect | – | – | Clc1ccc(/C=C/c2ccc(-c3cccs3)s2)cc1 |
| 0.55 | Dose-dependent effect | – | – | Fc1ccc(/C=C/c2ccc(-c3ccc(I)s3)s2)cc1 |
| 1.58 | Dose-dependent effect | – | – | CC(C)(C)c1ccc(/C=C/c2ccc(-c3ccc(I)s3)s2)cc1 |
| 0.63 | Dose-dependent effect | – | – | Ic1ccc(/C=C/c2ccc(-c3ccc(I)s3)s2)cc1 |
| 0.72 | Dose-dependent effect | – | – | COc1ccc(/C=C/c2ccc(-c3ccc(Br)s3)s2)cc1 |
| 0.73 | Dose-dependent effect | – | Active | CC(C)(C)c1ccc(/C=C/c2ccc(-c3cccs3)s2)cc1 |
| 0.45 | Dose-dependent effect | – | – | Cc1ccc(/C=C/c2ccc(-c3ccc(Br)s3)s2)cc1 |
| 0.1 | Dose-dependent effect | – | Active | O=[N+]([O-])c1ccc(/C=C/c2ccc(-c3ccc(Br)s3)s2)cc1 |
| 0.99 | Dose-dependent effect | – | – | Brc1ccc(/C=C/c2ccc(-c3cccs3)s2)cc1 |
| 0.95 | Dose-dependent effect | – | – | CC(C)(C)c1ccc(/C=C/c2ccc(-c3ccc(Br)s3)s2)cc1 |
| 0.56 | Dose-dependent effect | – | – | O=[N+]([O-])c1ccc(/C=C/c2ccc(-c3cccs3)s2)cc1 |
| 41 | Dose-dependent effect | – | – | Nc1ccc(/C=C/c2ccc(-c3cccs3)s2)cc1 |

Second part, the compound before the results:

| Compound | Ki [1] [nM] | inhibition [1] | Activity (Mus musculus [2]) | Activity (Mus musculus [3]) |
| --- | --- | --- | --- | --- |
| Clc1ccc(/C=C/c2ccc(-c3ccc(Br)s3)s2)cc1 | 1.02 | Dose-dependent effect | – | – |
| Fc1ccc(/C=C/c2ccc(-c3cccs3)s2)cc1 | 4.06 | Dose-dependent effect | – | – |
| Brc1ccc(/C=C/c2ccc(-c3ccc(I)s3)s2)cc1 | 0.19 | Dose-dependent effect | – | – |
| COc1ccc(/C=C/c2ccc(-c3ccc(I)s3)s2)cc1 | 0.3 | Dose-dependent effect | Active | – |
| Cc1ccc(/C=C/c2ccc(-c3ccc(I)s3)s2)cc1 | 0.8 | Dose-dependent effect | – | – |
| Oc1ccc(/C=C/c2ccc(-c3ccc(Br)s3)s2)cc1 | 3.6 | Dose-dependent effect | – | – |
| Ic1ccc(/C=C/c2ccc(-c3cccs3)s2)cc1 | 0.92 | Dose-dependent effect | Active | – |
| Ic1ccc(-c2ccc(/C=C/c3ccccc3)s2)s1 | 0.24 | Dose-dependent effect | – | – |
| C(=C\c1ccc(-c2cccs2)s1)/c1ccccc1 | 4.78 | Dose-dependent effect | – | – |
| CN(C)c1ccc(/C=C/c2ccc(-c3cccs3)s2)cc1 | 0.73 | Dose-dependent effect | – | Active |
| Clc1ccc(/C=C/c2ccc(-c3ccc(I)s3)s2)cc1 | 1.1 | Dose-dependent effect | – | – |
| CN(C)c1ccc(/C=C/c2ccc(-c3ccc(Br)s3)s2)cc1 | 0.36 | Dose-dependent effect | – | Active |
| Brc1ccc(-c2ccc(/C=C/c3ccc(I)cc3)s2)s1 | 0.51 | Dose-dependent effect | – | – |
| Fc1ccc(/C=C/c2ccc(-c3ccc(Br)s3)s2)cc1 | 0.81 | Dose-dependent effect | – | – |
